Calls of active or inactive are those of the source. The calls are words filed in the database; no cut-off is given here.
Experiments:
[1] = system: KB; assay: Induction of ROS generation in human KB cells at 30 uM incubated for 72 hrs by APF probe-based flow cytometer analysis relative to control; format: functional
Summary of the method: (§1)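 Cells were treated with 30 μM compound. Highly reactive oxygen species were detected with the APF probe, and APF mean fluorescence intensity was measured by FACS and normalized to solvent control.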

[2] = species: Homo sapiens; assay: Displacement of folate-FITC from folate receptor in human KB cells at 25 to 1000 pmol incubated for 10 mins by FITC staining-based FACS analysis; format: cell-based
Summary of the method: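 Competition binding in 0.5·10^6 KB cells per experiment. Compound at 25, 50, 100, 250, 500 or 1000 pmol was combined with 50 pmol Folate-FITC. Cell-bound fluorescence was read by FACS as MFI on channel PL-1. Mean ± SEM, N ≥ 5.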

[3] = system: KB; assay: Cytotoxicity against human KB cells in low folate medium assessed as reduction in metabolic activity at 1 to 150 uM incubated for 24 to 72 hrs by MTS assay; format: functional, cell-based
Summary of the method: (§2)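 MTS metabolic-activity assay in low folate RPMI-1640 with 10% dialyzed FCS and 2 nM FA. Compound concentrations ran from 1 to 150 μM, with incubation for 24, 48 and 72 h. IC50 values were derived from the concentration-response data.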

[4] = system: IGROV-1; assay: Cytotoxicity against human IGROV1 cells in low folate medium assessed as reduction in metabolic activity at 1 to 150 uM incubated for 24 to 72 hrs by MTS assay; format: functional, cell-based; summary of the method: as §2
[5] = Retention time of the compound by LC-MS analysis; format: physicochemical
[6] = system: MCF7; assay: Induction of ROS generation in human MCF7 cells at 30 uM incubated for 72 hrs by APF probe-based flow cytometer analysis relative to control; format: cell-based; conditions: mcf7, 72 h; summary of the method: as §1
[7] = system: MCF7; assay: Cytotoxicity against human MCF7 cells in high folate medium assessed as reduction in metabolic activity at 50 uM incubated for 24 to 72 hrs by MTS assay; format: ADME, cell-based; conditions: mcf7, 50 µM
Summary of the method: (§3)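 MTS assay in standard high folate medium (RPMI-1640 containing 2.3 μM FA, 10% FCS). Cells were treated with 30 or 50 μM compound for 24, 48 and 72 h. Metabolic activity was compared with solvent control.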

[8] = system: KB; assay: Cytotoxicity against human KB cells in high folate medium assessed as reduction in metabolic activity at 30 uM incubated for 24 to 72 hrs by MTS assay; format: functional, cell-based; summary of the method: as §3
[9] = system: IGROV-1; assay: Cytotoxicity against human IGROV1 cells in low folate medium assessed as metabolic activity at 50 uM incubated for 72 hrs by MTS assay relative to control; format: functional
Summary of the method: (§4)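 MTS metabolic-activity assay under low folate conditions (RPMI-1640, 10% dialyzed FCS, supplemented with 2 nM FA). Compounds were added as free ligand at 30 or 50 μM for 24, 48 and 72 h. Activity is expressed relative to DMSO control. Each treatment was run in triplicate and each experiment three times; mean ± SEM.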

[10] = system: IGROV-1; assay: Cytotoxicity against human IGROV1 cells in low folate medium assessed as metabolic activity at 30 uM incubated for 72 hrs by MTS assay relative to control; format: functional; summary of the method: as §4
[11] = system: MCF7; assay: (§5) Cytotoxicity against human MCF7 cells in low folate medium assessed as metabolic activity at 50 uM incubated for 72 hrs by MTS assay relative to control; format: ADME, cell-based; conditions: mcf7, 72 h, 50 µM; summary of the method: as §4
[12] = system: KB; assay: Cytotoxicity against human KB cells in low folate medium assessed as metabolic activity at 50 uM measured after 72 hrs by MTS assay relative to control; format: functional; summary of the method: as §4
[13] = system: MCF7; assay: (§6) Cytotoxicity against human MCF7 cells in low folate medium assessed as metabolic activity at 30 uM incubated for 72 hrs by MTS assay relative to control; format: ADME, cell-based; conditions: mcf7, 72 h, 30 µM; summary of the method: as §4
[14] = system: KB; assay: Cytotoxicity against human KB cells in low folate medium assessed as metabolic activity at 30 uM measured after 72 hrs by MTS assay relative to control; format: functional; summary of the method: as §4
[15] = system: KB; assay: Cytotoxicity against human KB cells in low folate medium assessed as reduction in metabolic activity at 50 uM measured after 48 hrs by MTS assay; format: functional, cell-based
Summary of the method: (§7)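 MTS assay on KB cells under low folate conditions (RPMI-1640, 10% dialyzed FCS, 2 nM FA). Cells were exposed to 30 or 50 μM compound as free ligand for 24, 48 and 72 h and compared with DMSO control. Treatments in triplicate, experiment repeated three times; mean ± SEM.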

[16] = system: KB; assay: Cytotoxicity against human KB cells in low folate medium assessed as reduction in metabolic activity at 30 uM measured after 48 hrs by MTS assay; format: functional, cell-based; summary of the method: as §7
[17] = system: DNA; assay: Induction of Escherichia coli XL1 Blue pUC18 DNA cleavage assessed as turnover frequency in presence of DTT and 1 equivalent of (NH4)2Fe(SO4)2.6H2O at 1 uM by agarose gel electrophoresis method; format: nucleic-acid assay
Summary of the method: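 Supercoiled pUC18 plasmid DNA was incubated at 37 °C with 1 μM iron complex in the presence of DTT as reductant. Strand cleavage was followed and turnover frequency determined.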

[18] = Binding affinity to iron assessed as formation of iron complex in the presence of Fe(ClO4)2 and GSH after 5 mins by LC-MS analysis
Summary of the method: (§8)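 Conjugate kept in tris-HCl buffer pH 8.5 with two equivalents of Fe(ClO4)2 and 5 mM glutathione. LC-MS was used to follow in situ iron-complex formation and disulphide cleavage products at 5 min, 20 min and for a further 3 h.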

[19] = system: KB; assay: Cytotoxicity against human KB cells in high folate medium assessed as reduction in metabolic activity at 30 uM incubated for 24 to 72 hrs in the presence of excess folic acid by MTS assay; format: functional, cell-based
Summary of the method: (§9)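 Competition MTS assay in standard RPMI medium (high folate). Cells were co-treated with 30 μM compound plus 150 μM FA, or with 150 μM FA alone, for 24, 48 and 72 h, and metabolic activity was read by MTS.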

[20] = system: MCF7; assay: Cytotoxicity against human MCF7 cells in high folate medium assessed as reduction in metabolic activity at 30 uM incubated for 24 to 72 hrs in the presence of excess folic acid by MTS assay; format: ADME, cell-based; conditions: mcf7, 30 µM; summary of the method: as §9
[21] = system: IGROV-1; assay: Cytotoxicity against human IGROV1 cells in high folate medium assessed as reduction in metabolic activity at 30 uM incubated for 24 to 72 hrs in the presence of excess folic acid by MTS assay; format: functional, cell-based; summary of the method: as §9
[22] = Stability in pH 8.5 tris-HCl buffer assessed as cleavage of compound in presence of Fe(ClO4)2 and GSH incubated for 3 hrs by LC-MS analysis; conditions: pH 8.5, 3 h
[23] = as §5; format: ADME, cell-based; conditions: MCF7 cells, read-out: Activity; summary of the method: as §4
[24] = as §6; format: ADME, cell-based; conditions: MCF7 cells, read-out: Activity; summary of the method: as §4
[25] = Stability in pH 8.5 tris-HCl buffer assessed as cleavage of compound in presence of Fe(ClO4)2 and GSH incubated for 20 mins by LC-MS analysis; format: physicochemical; conditions: pH 8.5, 20 min; summary of the method: as §8
[26] = Stability in pH 8.5 tris-HCl buffer assessed as compound cleavage in presence of Fe(ClO4)2 and GSH after 5 mins by LC-MS analysis; format: physicochemical; conditions: pH 8.5, 5 min; summary of the method: as §8
[27] = system: MCF7; assay: Cytotoxicity against human MCF7 cells in low folate medium assessed as reduction in metabolic activity at 1 to 150 uM incubated for 24 to 72 hrs by MTS assay; format: ADME, cell-based; conditions: mcf7, 150 µM; summary of the method: as §2

SMILES | Activity [1] | Activity [2] | Retention_time [5] | fold change (FC) [6] | Activity [7] | Activity [8] | Activity [9] | Activity [10] | Activity [12] | Activity [14] | Activity [17] | Activity [18] | Activity [19] | Activity [20] | Activity [21] | further results
Nc1nc(=O)c2nc(CNc3ccc(C(=O)N[C@@H](CCC(=O)O)C(=O)O)cc3)cnc2[nH]1 | inactive | Active | – | – | – | – | – | – | – | – | – | – | – | – | – | Activity [3]: inactive; Activity [4]: inactive
Nc1nc(O)c2nc(CNc3ccc(C(=O)N[C@@H](CCC(=O)NCCNC(=O)CCS)C(=O)O)cc3)cnc2n1 | – | – | 9.12 min | – | – | – | – | – | – | – | – | – | – | – | – | –
Nc1nc(O)c2nc(CNc3ccc(C(=O)N[C@@H](CCC(=O)NCCNC(=O)CCCCCCC(=O)NCCCNC(=O)c4ccc(CN(Cc5ccccn5)C(c5ccccn5)c5ccccn5)nc4)C(=O)O)cc3)cnc2n1 | inactive | Active | – | 1.6 | Non-Toxic | inactive | 58.1% | 82.4% | 62.4% | 88.1% | 0.16 s⁻¹ | Active | inactive | Non-Toxic | inactive | Activity [11]: Non-Toxic; Activity [13]: Non-Toxic; Activity [15]: inactive; Activity [16]: inactive; Stability [22]: Stable
Nc1nc(O)c2nc(CNc3ccc(C(=O)N[C@@H](CCC(=O)NCCNC(=O)CCSSCCC(=O)NCCCNC(=O)c4ccc(CN(Cc5ccccn5)C(c5ccccn5)c5ccccn5)nc4)C(=O)O)cc3)cnc2n1 | – | Active | – | 1.6 | Non-Toxic | inactive | 22% | 47.2% | 11.2% | 38.8% | 0.19 s⁻¹ | Active | inactive | Non-Toxic | inactive | fold change (FC) [1]: 3.5; viability at 72 h, 50 µM [23]: 76.4%; viability at 72 h, 30 µM [24]: 78.9%; Stability [25]: Unstable; Stability [26]: Unstable
Nc1nc2ncc(CNc3ccc(C(=O)N[C@@H](CCC(=O)O)C(=O)O)cc3)nc2c(=O)[nH]1 [FOLIC ACID] | – | – | – | – | – | – | – | – | – | – | – | – | – | – | – | Activity [27]: Non-Toxic
Nc1nc(O)c2nc(CNc3ccc(C(=O)N[C@@H](CCC(=O)NCCNC(=O)CCSSC[C@H](NC(=O)CC[C@H](N)C(=O)O)C(=O)NCC(=O)O)C(=O)O)cc3)cnc2n1 | – | – | 8.77 min | – | – | – | – | – | – | – | – | – | – | – | – | –
